Several values for one entry are separate records, joined by “and”; a condition that tells them apart may be missing. Equal entries are not always repeated.
How the values were obtained:
[1] = organism: Mus musculus; assay: In vitro P50 value of whole blood of murine was determined after incubation with compound (concentration 30 mM); assay type: functional
In short: (§1)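 Whole blood (human, murine or porcine) incubated 1:1 vol/vol with effector solution at 290–310 mOsM, pH 7, for 60 min at 37 C. Cells then washed three times in 20 mM bis-Tris, pH 7, 308 mOsM. Hb–O2 curves read on a Hemox Analyzer in 20 mM Hemox buffer, pH 7.1–7.2, 37 C. P50 shift in % reported as mean of four values ± SD.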

[2] = organism: Mus musculus; assay: In vitro percent P50 value of whole blood of murine was determined after incubation with compound (concentration 30 mM); assay type: functional; in short: as §1
[3] = target: Hemoglobin beta chain (Mus musculus) (UniProt P02089); assay: In vitro P50 value of free haemoglobin of murine was determined after incubation with compound (concentration 60 mM); assay type: functional
Hemoglobin beta chain (Mus musculus), sequence (P02089 whole entry): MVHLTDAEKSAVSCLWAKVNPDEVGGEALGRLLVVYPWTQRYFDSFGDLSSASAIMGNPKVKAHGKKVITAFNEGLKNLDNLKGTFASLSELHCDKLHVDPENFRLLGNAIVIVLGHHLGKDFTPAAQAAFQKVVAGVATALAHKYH
In short: (§2)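 Free haemoglobin (human or murine) was mixed with a 60 mM compound solution adjusted to pH 6.9–7.1. Oxy-Hb dissociation curves were recorded on a Hemox Analyzer. P50 is the O2 partial pressure at 50% Hb saturation, and the shift is expressed as a percentage of untreated Hb. Means of three to ten P50 values were calculated, depending on the compound and species.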

[4] = target: Hemoglobin beta chain (Mus musculus) (UniProt P02089); assay: In vitro percent P50 value of free haemoglobin of murine was determined after incubation with compound (concentration 60 mM); assay type: functional; in short: as §2
[5] = In vitro P50 value of free haemoglobin of human was determined after incubation with compound (concentration 60 mM)
[6] = In vitro percent P50 value of free haemoglobin of human was determined after incubation with compound (concentration 60 mM)
[7] = organism: Homo sapiens; assay: In vitro P50 value of whole blood of human was determined after incubation with compound (concentration 30 mM); assay type: functional; in short: as §1
[8] = In vitro P50 value of whole blood of procine was determined after incubation with compound (concentration 30 mM); assay type: functional, Sus scrofa; settings: in the assay text read “concentration 60 mM” for “concentration 30 mM”; in short: as §1
[9] = organism: Homo sapiens; assay: In vitro percent P50 value of whole blood of human was determined after incubation with compound (concentration 60 mM); assay type: functional; in short: as §1
[10] = organism: Mus musculus; assay: In vitro percent P50 value of whole blood of murine was determined after incubation with compound (concentration 4 mM); assay type: functional; in short: as §1
[11] = In vitro percent P50 value of whole blood of procine was determined after incubation with compound (concentration 60 mM); assay type: functional, Sus scrofa; in short: as §1
[12] = organism: Homo sapiens; assay: In vitro percent P50 value of whole blood of human was determined after incubation with compound (concentration 30 mM); assay type: functional; in short: as §1
[13] = organism: Mus musculus; assay: In vitro percent P50 value of whole blood of murine was determined after incubation with compound (concentration 60 mM); assay type: functional; in short: as §1
[14] = target: Hemoglobin subunit beta (Sus scrofa) (UniProt P02067); assay: In vitro P50 value of free haemoglobin of procine was determined after incubation with compound (concentration 60 mM); assay type: functional
Hemoglobin subunit beta (Sus scrofa), sequence (P02067 whole entry): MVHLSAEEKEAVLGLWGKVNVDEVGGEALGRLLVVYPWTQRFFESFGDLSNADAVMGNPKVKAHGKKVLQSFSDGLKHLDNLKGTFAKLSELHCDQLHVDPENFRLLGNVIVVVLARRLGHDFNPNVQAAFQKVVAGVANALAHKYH
In short: (§3)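 Porcine free Hb mixed with the effector solution (60 mM; pH adjusted to 6.9–7.1). Hb–O2 dissociation curves recorded on a Hemox Analyzer. P50 is the pO2 at 50% Hb saturation. Shift reported as % change versus control; means of three P50 values.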

[15] = target: Hemoglobin subunit beta (Sus scrofa) (UniProt P02067); assay: In vitro percent P50 value of free haemoglobin of procine was determined after incubation with compound (concentration 60 mM); assay type: functional; in short: as §3

Row | SMILES | P50 [1] [Torr] | P50 [2] [%] | P50 [3] | P50 [4] | also measured
1 | NC1CCCCCC1.NC1CCCCCC1.NC1CCCCCC1.NC1CCCCCC1.NC1CCCCCC1.NC1CCCCCC1.O=P1(O)OC2C3OP(=O)(O)OP(=O)(O)OC3C3OP(=O)(O)OP(=O)(O)OC3C2OP(=O)(O)O1 (centres undefined) [listing 1 of 2 here] | 41.3 | 9 |  |  | 
2 | O=P1(O)OC2C3OP(=O)(O)OP(=O)(O)OC3C3OP(=O)(O)OP(=O)(O)OC3C2OP(=O)(O)O1.c1ccncc1.c1ccncc1.c1ccncc1.c1ccncc1.c1ccncc1 (centres undefined) |  |  | 50 Torr | 100% | P50 [5]: 31.6 Torr; P50 [6]: 107%
3 | CN(C)C1CCCCC1.CN(C)C1CCCCC1.CN(C)C1CCCCC1.CN(C)C1CCCCC1.CN(C)C1CCCCC1.CN(C)C1CCCCC1.O=P1(O)OC2C3OP(=O)(O)OP(=O)(O)OC3C3OP(=O)(O)OP(=O)(O)OC3C2OP(=O)(O)O1 (centres undefined) [listing 1 of 2 here] | 45.5 | 20 |  |  | 
4 | CN(C)C1CCCCC1.CN(C)C1CCCCC1.CN(C)C1CCCCC1.CN(C)C1CCCCC1.CN(C)C1CCCCC1.CN(C)C1CCCCC1.O=P1(O)OC2C3OP(=O)(O)OP(=O)(O)OC3C3OP(=O)(O)OP(=O)(O)OC3C2OP(=O)(O)O1 (centres undefined) [listing 2 of 2 here] |  |  | 45.1 Torr | 81% | 
5 | C1CNCCN1.C1CNCCN1.C1CNCCN1.O=P1(O)OC2C3OP(=O)(O)OP(=O)(O)OC3C3OP(=O)(O)OP(=O)(O)OC3C2OP(=O)(O)O1 (centres undefined) [ITPP TRIPIPERAZINIUM SALT] | 42.3 | 8 |  |  | 
6 | O=P1([O-])OC2C3OP(=O)([O-])OP(=O)([O-])OC3C3OP(=O)([O-])OP(=O)([O-])OC3C2OP(=O)([O-])O1.[Na+].[Na+].[Na+].[Na+].[Na+].[Na+] (centres undefined) [ITPP SODIUM SALT] |  |  |  |  | P50 [7]: 30.8 Torr; P50 [8]: 44.2 Torr; P50 [9]: 39%; P50 [10]: 29%; P50 [11]: 40%
7 | O=P1([O-])OC2C3OP(=O)([O-])OP(=O)([O-])OC3C3OP(=O)([O-])OP(=O)([O-])OC3C2OP(=O)([O-])O1.[Ca+2].[Ca+2].[Ca+2] (centres undefined) | 55.3 |  |  |  | P50 [7]: 31 Torr; P50 [12]: 25%; P50 [13]: 38%
8 | NC1CCCCCC1.NC1CCCCCC1.NC1CCCCCC1.NC1CCCCCC1.NC1CCCCCC1.NC1CCCCCC1.O=P1(O)OC2C3OP(=O)(O)OP(=O)(O)OC3C3OP(=O)(O)OP(=O)(O)OC3C2OP(=O)(O)O1 (centres undefined) [listing 2 of 2 here] |  |  | 43.8 Torr | 76% | 
9 | O=P1(O)OC2C3OP(=O)(O)OP(=O)(O)OC3C3OP(=O)(O)OP(=O)(O)OC3C2OP(=O)(O)O1.c1ccncc1.c1ccncc1.c1ccncc1.c1ccncc1.c1ccncc1 (centres undefined) [ITPP PYRIDINIUM SALT] | 42.7 | 13 |  |  | P50 [7]: 24.3 Torr; P50 [12]: 10%
10 | NC1CCCCCCC1.NC1CCCCCCC1.NC1CCCCCCC1.NC1CCCCCCC1.NC1CCCCCCC1.NC1CCCCCCC1.O=P1(O)OC2C3OP(=O)(O)OP(=O)(O)OC3C3OP(=O)(O)OP(=O)(O)OC3C2OP(=O)(O)O1 (centres undefined) [listing 1 of 2 here] |  |  | 30.6 Torr | 23% | 
11 | C1CNCCN1.C1CNCCN1.C1CNCCN1.C1CNCCN1.C1CNCCN1.C1CNCCN1.O=P1(O)OC2C3OP(=O)(O)OP(=O)(O)OC3C3OP(=O)(O)OP(=O)(O)OC3C2OP(=O)(O)O1 (centres undefined) [ITPP PIPERAZINIUM] | 41.9 | 7 |  |  | 
12 | O=P1(O)OC2C3OP(=O)(O)OP(=O)(O)OC3C3OP(=O)(O)OP(=O)(O)OC3C2OP(=O)(O)O1 (centres undefined) |  |  | 69.7 Torr [middle of 4 runs] | 189% [middle of 4 runs] | P50 [14]: 68.1 Torr; P50 [15]: 209%; P50 [5]: 49.8 Torr and 33.1 Torr; P50 [6]: 225% and 170%
13 | NC1CCCCCCC1.NC1CCCCCCC1.NC1CCCCCCC1.NC1CCCCCCC1.NC1CCCCCCC1.NC1CCCCCCC1.O=P1(O)OC2C3OP(=O)(O)OP(=O)(O)OC3C3OP(=O)(O)OP(=O)(O)OC3C2OP(=O)(O)O1 (centres undefined) [listing 2 of 2 here] | 41.7 | 10 |  |  | 
